From ChEMBL document CHEMBL5653631, “A Potent and Selective ULK1 Inhibitor Suppresses Autophagy and Sensitizes Cancer Cells to Nutrient Stress” (iScience, 2018)
One block for each compound: values may come before it.

Key:
[1] = target: T1, Tyrosine-protein kinase receptor TYRO3 (Homo sapiens) (UniProt Q06418); test: Inhibition of human recombinant TYRO3 at 500 nM related to control ULK1
T1 sequence (whole entry): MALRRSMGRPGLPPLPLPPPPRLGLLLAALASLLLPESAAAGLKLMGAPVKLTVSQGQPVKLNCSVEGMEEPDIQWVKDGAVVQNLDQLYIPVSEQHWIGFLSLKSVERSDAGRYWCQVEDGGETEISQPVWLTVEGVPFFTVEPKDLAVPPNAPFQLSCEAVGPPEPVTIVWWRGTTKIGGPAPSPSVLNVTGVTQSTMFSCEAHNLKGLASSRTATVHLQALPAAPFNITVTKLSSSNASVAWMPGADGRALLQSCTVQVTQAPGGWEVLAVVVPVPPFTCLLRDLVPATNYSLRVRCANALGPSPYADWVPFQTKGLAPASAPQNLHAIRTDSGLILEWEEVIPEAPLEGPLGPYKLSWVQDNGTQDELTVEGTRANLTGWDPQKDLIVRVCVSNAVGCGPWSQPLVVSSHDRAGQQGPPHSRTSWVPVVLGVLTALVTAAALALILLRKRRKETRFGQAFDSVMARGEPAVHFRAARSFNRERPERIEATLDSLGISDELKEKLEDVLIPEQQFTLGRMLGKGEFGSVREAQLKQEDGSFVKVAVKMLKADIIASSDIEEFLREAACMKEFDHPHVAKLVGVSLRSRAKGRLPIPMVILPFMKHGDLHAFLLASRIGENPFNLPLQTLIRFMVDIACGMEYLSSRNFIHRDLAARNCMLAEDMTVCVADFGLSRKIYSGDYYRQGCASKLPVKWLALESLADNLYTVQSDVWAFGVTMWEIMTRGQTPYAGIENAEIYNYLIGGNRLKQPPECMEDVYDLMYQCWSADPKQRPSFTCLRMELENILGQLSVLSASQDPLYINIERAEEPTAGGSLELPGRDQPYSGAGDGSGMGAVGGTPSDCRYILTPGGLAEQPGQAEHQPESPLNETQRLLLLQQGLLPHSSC

[2] = target: MAP/microtubule affinity-regulating kinase 3 (Homo sapiens) (UniProt P27448); test: Inhibition of human recombinant MARK3 at 500 nM in presence of ATP by radiometric assay relative to control
Chain of MAP/microtubule affinity-regulating kinase 3 (Homo sapiens) (P27448 whole entry, looked up): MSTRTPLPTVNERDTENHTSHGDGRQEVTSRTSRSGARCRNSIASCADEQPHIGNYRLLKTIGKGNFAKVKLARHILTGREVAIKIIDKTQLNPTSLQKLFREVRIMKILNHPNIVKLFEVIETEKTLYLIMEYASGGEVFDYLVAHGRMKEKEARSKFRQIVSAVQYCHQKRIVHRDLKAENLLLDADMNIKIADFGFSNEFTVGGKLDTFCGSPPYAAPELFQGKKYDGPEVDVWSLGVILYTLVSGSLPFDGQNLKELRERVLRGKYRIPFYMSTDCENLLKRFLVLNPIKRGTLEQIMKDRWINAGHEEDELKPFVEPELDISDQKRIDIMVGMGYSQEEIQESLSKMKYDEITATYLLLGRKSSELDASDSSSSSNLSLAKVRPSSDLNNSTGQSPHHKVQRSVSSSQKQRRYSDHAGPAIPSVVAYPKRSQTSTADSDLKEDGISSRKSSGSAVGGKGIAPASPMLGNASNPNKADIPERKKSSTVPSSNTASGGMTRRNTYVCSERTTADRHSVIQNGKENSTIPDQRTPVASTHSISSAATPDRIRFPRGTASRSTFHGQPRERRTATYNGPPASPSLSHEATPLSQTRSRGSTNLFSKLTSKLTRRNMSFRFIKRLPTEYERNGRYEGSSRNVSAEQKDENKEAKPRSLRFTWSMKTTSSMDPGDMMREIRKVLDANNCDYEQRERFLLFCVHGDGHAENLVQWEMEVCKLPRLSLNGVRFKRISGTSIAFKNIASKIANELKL

[3] = species on record: Homo sapiens; test: Inhibition of human recombinant ABL at 500 nM in presence of ATP by radiometric assay relative to control
How it was run: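 Panel of 327 recombinant human kinases in radiometric activity assays, each screened in duplicate at a single inhibitor concentration; percent activity remaining relative to vehicle control, percent inhibition taken as 100 minus activity remaining.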

[4] = target: Ribosomal protein S6 kinase alpha-4 (Homo sapiens) (UniProt O75676); test: Inhibition of human recombinant MSK2 at 15 nM in presence of ATP by radiometric assay relative to control
Chain of Ribosomal protein S6 kinase alpha-4 (Homo sapiens) (O75676 whole entry, looked up): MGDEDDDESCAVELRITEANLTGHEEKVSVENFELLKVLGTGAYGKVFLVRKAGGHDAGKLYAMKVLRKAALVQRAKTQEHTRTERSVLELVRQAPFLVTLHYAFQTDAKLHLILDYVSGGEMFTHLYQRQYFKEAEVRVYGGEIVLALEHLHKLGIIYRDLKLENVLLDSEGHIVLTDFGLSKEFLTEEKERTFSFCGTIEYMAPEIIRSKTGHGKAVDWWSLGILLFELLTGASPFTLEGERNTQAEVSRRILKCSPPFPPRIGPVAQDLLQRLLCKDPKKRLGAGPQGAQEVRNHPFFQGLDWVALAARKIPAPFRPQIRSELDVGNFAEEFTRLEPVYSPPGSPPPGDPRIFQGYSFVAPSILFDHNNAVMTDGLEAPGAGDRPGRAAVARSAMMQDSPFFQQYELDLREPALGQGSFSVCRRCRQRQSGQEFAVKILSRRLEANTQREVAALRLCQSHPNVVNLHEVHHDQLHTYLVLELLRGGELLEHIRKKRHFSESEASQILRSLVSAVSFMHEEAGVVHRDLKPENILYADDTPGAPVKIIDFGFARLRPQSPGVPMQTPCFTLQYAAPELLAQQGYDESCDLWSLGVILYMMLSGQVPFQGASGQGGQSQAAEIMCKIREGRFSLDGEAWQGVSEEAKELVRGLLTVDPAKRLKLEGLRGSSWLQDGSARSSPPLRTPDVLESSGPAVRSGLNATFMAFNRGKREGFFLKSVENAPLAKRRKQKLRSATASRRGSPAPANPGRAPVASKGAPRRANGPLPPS

[5] = target: T2, Serine/threonine-protein kinase A-Raf (Homo sapiens) (UniProt P10398); test: Inhibition of human recombinant ARAF at 15 nM related to control ULK1
T2 sequence (whole entry): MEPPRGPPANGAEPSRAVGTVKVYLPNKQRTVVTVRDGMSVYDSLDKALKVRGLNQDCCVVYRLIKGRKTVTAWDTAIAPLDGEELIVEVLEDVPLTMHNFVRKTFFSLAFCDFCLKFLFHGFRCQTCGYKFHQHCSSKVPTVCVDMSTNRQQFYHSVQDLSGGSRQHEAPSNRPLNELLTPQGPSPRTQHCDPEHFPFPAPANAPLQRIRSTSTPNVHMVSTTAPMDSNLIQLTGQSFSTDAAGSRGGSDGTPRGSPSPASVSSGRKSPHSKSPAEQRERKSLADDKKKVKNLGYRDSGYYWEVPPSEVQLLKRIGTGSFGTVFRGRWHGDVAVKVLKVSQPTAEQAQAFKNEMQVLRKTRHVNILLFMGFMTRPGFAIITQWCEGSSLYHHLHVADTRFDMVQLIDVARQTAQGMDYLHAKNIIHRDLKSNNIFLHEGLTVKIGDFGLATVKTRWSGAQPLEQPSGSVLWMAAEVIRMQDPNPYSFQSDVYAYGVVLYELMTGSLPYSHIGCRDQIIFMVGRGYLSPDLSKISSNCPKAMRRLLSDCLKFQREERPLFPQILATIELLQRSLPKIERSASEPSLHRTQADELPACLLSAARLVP
How it was run: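 Panel of 327 recombinant human kinases, each assayed in vitro by radiometric activity assay in duplicate at a single inhibitor concentration per compound, chosen with reference to its ULK1 inhibition. Activity remaining was expressed as percent of vehicle control, and percent inhibition was calculated as 100 minus percent activity remaining.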

[6] = target: T3, Serine/threonine-protein kinase Nek11 (Homo sapiens) (UniProt Q8NG66); test: Inhibition of human recombinant NEK11 at 15 nM related to control ULK1
T3 sequence (whole entry): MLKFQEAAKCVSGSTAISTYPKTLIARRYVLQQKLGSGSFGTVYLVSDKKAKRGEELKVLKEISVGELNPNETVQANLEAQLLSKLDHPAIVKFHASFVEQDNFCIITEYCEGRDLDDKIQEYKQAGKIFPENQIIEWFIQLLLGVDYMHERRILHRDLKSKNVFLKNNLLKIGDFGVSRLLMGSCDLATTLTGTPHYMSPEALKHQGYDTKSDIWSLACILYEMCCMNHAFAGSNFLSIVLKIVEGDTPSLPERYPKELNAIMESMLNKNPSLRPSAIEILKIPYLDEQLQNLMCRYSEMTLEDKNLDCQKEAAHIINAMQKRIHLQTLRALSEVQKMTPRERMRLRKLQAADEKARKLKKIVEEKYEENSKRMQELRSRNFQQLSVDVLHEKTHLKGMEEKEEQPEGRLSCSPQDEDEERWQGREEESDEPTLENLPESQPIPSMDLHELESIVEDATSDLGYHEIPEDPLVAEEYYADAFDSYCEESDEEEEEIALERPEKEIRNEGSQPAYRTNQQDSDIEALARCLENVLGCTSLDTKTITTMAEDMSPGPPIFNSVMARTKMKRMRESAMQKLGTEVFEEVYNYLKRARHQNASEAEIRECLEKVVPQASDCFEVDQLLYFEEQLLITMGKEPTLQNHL

[7] = species on record: Homo sapiens; test: Inhibition of human recombinant CK1d at 15 nM in presence of ATP by radiometric assay relative to control
[8] = target: Serine/threonine-protein kinase/endoribonuclease IRE1 (Homo sapiens) (UniProt O75460); test: Inhibition of human recombinant IRE1 at 40 nM related to control ULK1
Chain of Serine/threonine-protein kinase/endoribonuclease IRE1 (Homo sapiens) (O75460 19-977 limits assumed): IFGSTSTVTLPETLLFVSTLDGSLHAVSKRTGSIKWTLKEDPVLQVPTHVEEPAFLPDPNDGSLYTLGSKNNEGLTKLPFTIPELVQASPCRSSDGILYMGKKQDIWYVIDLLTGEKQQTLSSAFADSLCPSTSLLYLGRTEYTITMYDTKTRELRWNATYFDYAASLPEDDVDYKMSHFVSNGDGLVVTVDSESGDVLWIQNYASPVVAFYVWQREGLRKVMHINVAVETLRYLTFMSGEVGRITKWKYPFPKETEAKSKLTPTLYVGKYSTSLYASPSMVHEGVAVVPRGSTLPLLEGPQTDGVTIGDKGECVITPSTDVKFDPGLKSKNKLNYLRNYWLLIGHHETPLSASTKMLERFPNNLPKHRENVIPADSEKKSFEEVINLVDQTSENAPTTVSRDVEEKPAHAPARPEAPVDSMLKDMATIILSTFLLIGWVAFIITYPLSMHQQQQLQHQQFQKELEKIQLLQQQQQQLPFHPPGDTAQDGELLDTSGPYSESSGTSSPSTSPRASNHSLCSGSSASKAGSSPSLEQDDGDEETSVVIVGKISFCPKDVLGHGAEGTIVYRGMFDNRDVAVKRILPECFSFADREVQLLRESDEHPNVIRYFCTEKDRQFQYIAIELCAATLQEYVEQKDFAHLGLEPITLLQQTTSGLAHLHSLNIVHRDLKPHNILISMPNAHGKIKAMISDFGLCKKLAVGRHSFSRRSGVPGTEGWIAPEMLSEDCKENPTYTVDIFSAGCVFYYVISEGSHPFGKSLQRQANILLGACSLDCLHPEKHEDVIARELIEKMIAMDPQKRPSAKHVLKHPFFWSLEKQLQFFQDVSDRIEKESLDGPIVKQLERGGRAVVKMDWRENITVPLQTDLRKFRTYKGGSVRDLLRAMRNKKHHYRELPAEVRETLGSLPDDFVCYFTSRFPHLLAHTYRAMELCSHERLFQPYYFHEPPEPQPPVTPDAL

[9] = target: Activin receptor type-1-like (Homo sapiens) (UniProt P37023); test: Inhibition of human recombinant ALK1 at 40 nM related to control ULK1
Chain of Activin receptor type-1-like (Homo sapiens) (P37023 whole entry): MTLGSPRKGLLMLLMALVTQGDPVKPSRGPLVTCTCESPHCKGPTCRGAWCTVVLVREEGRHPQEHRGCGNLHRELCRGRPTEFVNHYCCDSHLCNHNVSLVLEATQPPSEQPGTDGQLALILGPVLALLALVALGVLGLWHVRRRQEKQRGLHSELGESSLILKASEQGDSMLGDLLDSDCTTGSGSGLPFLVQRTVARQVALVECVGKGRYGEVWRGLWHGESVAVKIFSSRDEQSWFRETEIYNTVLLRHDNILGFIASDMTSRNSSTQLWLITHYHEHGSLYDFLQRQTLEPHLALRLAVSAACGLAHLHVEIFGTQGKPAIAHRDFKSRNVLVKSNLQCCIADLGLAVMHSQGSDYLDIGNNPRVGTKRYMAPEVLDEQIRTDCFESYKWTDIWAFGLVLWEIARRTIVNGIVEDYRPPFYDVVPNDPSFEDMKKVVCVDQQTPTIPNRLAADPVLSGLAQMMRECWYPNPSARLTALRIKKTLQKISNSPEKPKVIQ
How it was run: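 Radiometric activity assays in a panel of 327 human recombinant kinases, each run in duplicate at one inhibitor concentration. Activity remaining is expressed as percent of vehicle control, and percent inhibition is calculated as 100% minus percent activity remaining.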

[10] = target: Ephrin type-A receptor 7 (Homo sapiens) (UniProt Q15375); test: Inhibition of human recombinant EphA7 at 40 nM related to control ULK1
Chain of Ephrin type-A receptor 7 (Homo sapiens) (Q15375 28-998 limits assumed): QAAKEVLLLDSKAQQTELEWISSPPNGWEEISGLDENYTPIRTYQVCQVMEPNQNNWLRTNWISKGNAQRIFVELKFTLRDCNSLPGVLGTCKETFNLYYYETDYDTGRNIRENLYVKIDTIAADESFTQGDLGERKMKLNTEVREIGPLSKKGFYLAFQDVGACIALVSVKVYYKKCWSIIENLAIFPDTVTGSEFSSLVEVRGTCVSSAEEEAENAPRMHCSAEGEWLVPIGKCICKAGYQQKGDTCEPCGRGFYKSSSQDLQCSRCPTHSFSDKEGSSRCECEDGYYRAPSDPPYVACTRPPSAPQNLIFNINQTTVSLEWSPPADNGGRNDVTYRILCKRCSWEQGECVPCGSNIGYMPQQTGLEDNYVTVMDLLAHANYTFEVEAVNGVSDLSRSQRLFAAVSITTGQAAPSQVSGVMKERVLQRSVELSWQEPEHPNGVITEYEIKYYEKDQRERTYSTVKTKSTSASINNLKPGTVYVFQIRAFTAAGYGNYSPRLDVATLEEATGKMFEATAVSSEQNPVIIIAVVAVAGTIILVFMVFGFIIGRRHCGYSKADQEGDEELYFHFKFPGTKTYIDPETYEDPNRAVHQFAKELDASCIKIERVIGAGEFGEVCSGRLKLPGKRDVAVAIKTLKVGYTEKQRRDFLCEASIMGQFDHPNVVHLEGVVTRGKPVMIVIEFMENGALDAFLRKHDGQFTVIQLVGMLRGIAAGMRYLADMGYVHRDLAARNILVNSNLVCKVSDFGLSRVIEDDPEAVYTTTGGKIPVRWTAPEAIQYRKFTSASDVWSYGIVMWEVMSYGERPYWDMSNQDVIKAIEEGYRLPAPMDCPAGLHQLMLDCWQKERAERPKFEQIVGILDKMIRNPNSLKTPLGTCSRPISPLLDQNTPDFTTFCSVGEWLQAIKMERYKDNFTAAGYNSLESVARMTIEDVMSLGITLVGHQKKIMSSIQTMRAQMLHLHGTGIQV

fold change (FC) [1]: 0.14
inhibition [2]: 45%
inhibition [3]: 14%
Structure (SMILES): CNC(=O)c1ccccc1Oc1nc(Nc2cc(OC)c(OC)c(OC)c2)ncc1Br

inhibition [4]: 0%
fold change (FC) [5]: 0.07
fold change (FC) [6]: 0
inhibition [7]: 3%
Structure (SMILES): CC(C)[C@H](NC(=O)c1cc(-c2cnn3cc(-c4ccc(OCCN5CCCCC5)cc4)cnc23)cs1)C(F)(F)F

fold change (FC) [8]: 0
fold change (FC) [9]: 0.01
fold change (FC) [10]: 0
Structure (SMILES): O=C(N[C@@H](C1CC1)C(F)(F)F)c1cc(-c2cnn3cc(-c4ccc(F)cc4)cnc23)cs1
